This is a sample that favours compounds with a hit; in the whole collection about 2.3% have one here.
MPTP block – permeability transition pore inhibition; isolated mouse mitochondria, Ca2+ swelling absorbance, 30 min; inhibition, % at 10 µM; 360,000 tested, 1.4% active; AID 602449;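 active means inhibition of 50% or more, scaled per plate between neutral and stimulator controls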;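 further: 0% = DMSO wells given calcium and 100% = 1 mM EGTA wells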
SKN-1 block – inhibitors of C. elegans SKN-1; C. elegans VP596 Pgst-4::GFP/RFP ratio, acrylamide-induced, 24 h; inhibition, % at 21.8 µM; 360,000 tested, 0.49% active; AID 624304;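 active means interference check ratio from 0.5 to 1.5 plus GFP to RFP signal ratio inhibition reaching or exceeding a fixed threshold, cut at about 30% in these data, passing the limit was not always enough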
ATG4B inhibitor – ATG4B (human) cysteine protease inhibition. inhibition, % at 8.33 µM. ATG4B cleavage of LC3-PLA2, NBD-HPC fluorescence, 1 h. Q9Y4P1. 340,000 tested, 0.51% active; in the data active means inhibition above about 40%
Target sequence (Q9Y4P1 whole entry, looked up): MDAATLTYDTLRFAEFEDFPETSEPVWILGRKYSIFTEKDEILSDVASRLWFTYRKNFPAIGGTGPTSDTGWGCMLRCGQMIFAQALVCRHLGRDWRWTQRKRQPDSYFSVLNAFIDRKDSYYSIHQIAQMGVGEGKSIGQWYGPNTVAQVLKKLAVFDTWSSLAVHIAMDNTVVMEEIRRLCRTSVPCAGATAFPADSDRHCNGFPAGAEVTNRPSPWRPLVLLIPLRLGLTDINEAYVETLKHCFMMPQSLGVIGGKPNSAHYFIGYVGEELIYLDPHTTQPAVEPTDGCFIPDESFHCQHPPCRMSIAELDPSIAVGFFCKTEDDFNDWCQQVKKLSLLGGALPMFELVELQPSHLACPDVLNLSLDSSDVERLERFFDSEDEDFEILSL
MT1-MMP act inh – inhibitors of human MT1-MMP activation | HT1080 RFP-PRO-GFP cells, GFP/RFP ratio fluorescence, overnight; percent of plate control window, DMSO zero | GFP/RFP ratio change, % at 20 µM | 360,000 tested, 0.061% active | AID 651647;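 active means GFP/RFP ratio change of at least 30% with cell ATP level not reduced by more than half and red fluorescence within 50% of control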
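Material – HT1080 RFP-PRO-GFP cells · Control set – DMSO wells and RFP-L50D-GFP cells · Incubation – overnight cell settling, then overnight compound exposure, 37 °C, 5% CO2 · Compound dosing – single-point 20 µM compound, 1% DMSO · Read-out – GFP/RFP fluorescence ratio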
Active calls of the source: *; x = no result shown.

SMILES	MPTP block	SKN-1 block	ATG4B inhibitor	MT1-MMP act inh
COC(=O)c1oc2ccc(Cl)cc2c1-n1cccc1	1.4	37.4*	11.8	2.2
COc1ccc(CC(=O)Nc2cccc(S(=O)(=O)N3CCOCC3)c2)cc1OC	5.5	19.5	5.6	-0.6
FC(F)(F)c1cc(Cl)c2nc(-c3ccccc3)cn2c1	3.7	41.2*	-4.3	0.9
CC(=O)O[C@H]1[C@@H](O)[C@H](O)[C@H](Oc2c(O)c(C)c3c4c2[C@@H](C)CC[C@@H]4[C@@H](C)C[C@@H]3C=C(C)C)O[C@H]1C	2.8	40.4*	x	1.4
CN(C)S(=O)(=O)c1cccc(C(=O)N=C2N=C3C=CC(Cl)=CN3Cc3ccccc32)c1	1.9	56.6*	-0.3	-2.9
CSc1ccc(OCC(=O)Nc2ccc(N3CCOCC3)c(Cl)c2)cc1	0.9	-10.9	0.4	-2.5
CCC(C(=O)N(C(C)C)C(C)C)c1ccccc1 (stereo not drawn)	-1.1	36.8*	-3.2	3.1
O=C1NC[C@@H](CCCCN2C[C@H](Cc3ccccc3)N(CCC3CCCCC3)C(=O)C2=O)N(CC2CCCCC2)C1=O	-5.5	3.1	x	5.9
C1=C(CCNc2nnnn2-c2ccccc2)CCCC1	8.5	-0.7	-7.4	2.2
COc1ccc(C2(C)NC(=O)N(CC(=O)NC(C)c3ccc(CC(C)C)cc3)C2=O)cc1 (stereo not drawn)	1.5	13.2	-12.8	-0.9
Cc1c(C)n(C)c2ccc(C(=O)NCCCN3CCCCC3C)cc12 (stereo not drawn)	-0.4	9.6	2.0	-0.7
O=C1C(=Cc2ccc(Br)o2)C(=O)c2ccccc21	6.5	-2.4	69.1*	3.3
O=C(C1CCN(c2ncnc3c2nc2n3CCCCC2)CC1)N1CCCCC1	0.7	-14.9	-0.4	5.6
O=C(Nc1ccc2oc(-c3cccnc3)nc2c1)c1ccc(Br)o1	-1.8	35.5*	0.8	0.0
O=[N+]([O-])c1ccc2nc(N3CCCC3)sc2c1	0.1	38.9*	-6.4	1.8
Cc1cc(C)c(NC(=O)CCCCCNC2CCCCC2)c(C)c1	-1.7	0.6	-0.5	0.9
O=C1c2ccc3c4c(ccc(c24)C(=O)N1c1ccc2ccccc2c1)CC3	2.7	35.1*	0.1	-1.8
Cc1ccc(S(=O)(=O)N2CCC(=O)N(CCOCc3ccc(F)cc3)CC2)cc1	-0.9	-0.4	-2.0	7.5
Cc1ccc(SCCC(=O)NCCSCc2ccccc2C)cc1	-6.3	-2.1	30.3	-1.1
CN(C)c1ccc(/C=N/NC(=O)CN(c2ccccc2Cl)S(C)(=O)=O)cc1Br	1.3	35.5*	-9.7	-1.3
Cc1cc(-c2csc(NC(=O)c3ccc(=O)n(C)n3)n2)c(C)n1CC1CCCO1 (stereo not drawn)	0.8	38.6*	-10.7	-0.2
Cc1ccccc1C(=O)NCCCCc1ccccc1	1.4	-6.9	2.0	-0.5
O=[N+]([O-])c1ccc(Nc2nc(NC3CCCCC3)nc(N3CCCC3)n2)cc1	2.5	9.8	13.5	-1.0
CC[C@H](C)[C@@H](C(=O)NCCCCCCCCCCC(=O)N1CCNCC1)n1cc(CCCCN=C(N)N)nn1	1.6	10.6	-9.6	4.0
Cc1c(C(=O)NCCC2=CCCCC2)oc2ccc(S(=O)(=O)N3CCOCC3)cc12	2.6	37.0*	-17.7	-7.1
SMILES	MPTP block	SKN-1 block	ATG4B inhibitor	MT1-MMP act inh
CC(c1ccccc1)N1C(=O)c2cccnc2C1=O (stereo not drawn)	-1.2	38.6*	1.7	2.7
Cc1cc(NC(=O)CSc2nc3ccccc3c(=O)n2Cc2ccc(F)cc2)no1	2.2	31.5*	8.3	-4.4
CCOc1ccc(N2CC(C(=O)NC3=NCCS3)CC2=O)cc1 (stereo not drawn)	-4.2	-3.7	-3.3	-0.4
CCN(CC)c1ccc(C(=O)OCC(=O)Nc2ccc3[nH]c(=O)[nH]c3c2)cc1	1.0	6.9	-29.4	-2.0
CCC(=O)N1CCN(c2ccc(NC(=O)c3cc4ccccc4o3)cc2Cl)CC1	-0.8	30.7*	-11.4	-15.4
CC(C)OC(=O)CSc1nnc(SCc2cccc3ccccc23)s1	-9.1	32.2*	6.8	-1.9
COc1ccc(N2CC(C(=O)N3CCN(C(=O)c4ccco4)CC3)CC2=O)cc1 (stereo not drawn)	-0.6	0.8	-5.0	-2.8
Clc1ccc(SCc2cc(-c3ccc(Cl)cc3)on2)cc1	2.6	52.6*	-4.3	-1.7
COC(=O)c1c(NC(=S)NN2CCN(C)CC2)sc2c1CCC(C)C2 (stereo not drawn)	28.4	34.7*	-19.1	-9.3
OC(CN1CCN(C(c2ccccc2)c2ccccc2)CC1)c1ccccc1 (stereo not drawn)	2.5	39.5*	25.4	0.2
Clc1ccc(CSc2ncn(-c3ccccc3)n2)cc1	4.8	76.5*	-3.3	-3.7
O=C1c2cc(Br)ccc2OC2C=CC=CC12 (stereo not drawn)	0.0	42.0*	3.2	2.7
CC1=NN(c2ccccc2)C(=O)/C1=C\C=C1/N(C)c2ccccc2C1(C)C	6.2	46.8*	-0.2	1.4
O=C(NC(=O)c1ccccc1O)c1ccc(C(F)(F)F)cc1	46.5	26.1	0.8	0.7
COC(=O)C1=C(C)N(Cc2ccccc2)C(=NCc2ccccc2)N[C@H]1c1cccc(C(F)(F)F)c1	1.0	8.7	-5.6	-4.2
COc1ccc(C(NC(=O)C2CCN(Cc3ccc(Oc4ccccc4)cc3)CC2)c2ccccc2C)cn1 (stereo not drawn)	4.3	-16.3	x	-0.6
CCSc1nc(-c2ccccc2)c(C#N)c(=O)[nH]1	3.1	4.6	-0.4	2.3
Cc1c(Cc2ccccc2)sc(/N=C/c2c(O)ccc3ccccc23)c1C(N)=O	30.0	4.6	51.9*	-71.8
Cc1cccc2c(=O)n(C(=O)c3ccccc3)c(N)nc12	0.4	29.8	x	-2.9
Cc1ccc(NC(=O)c2csc(-c3ccccc3)c2C)cc1	11.0	3.6	-4.2	-1.0
Cc1cc(/C=C2/C(=O)N(C)C(=S)N2C)c(C)n1C1CC1	-0.5	19.6	-3.2	-14.5
O=c1/c(=C\c2ccc(F)cc2)sc2n1CCCN=2	0.4	39.3*	-0.7	6.7
CCOC(=O)C1=C(O)c2ccccc2C(=O)/C1=C\c1ccc(C)cc1	37.9	47.8*	-2.5	8.5
CCN1CCN(CCCNC(=O)CCc2nc(-c3ccc(OC)cc3)no2)CC1	3.6	-8.6	4.6	1.3
CN(C(=O)COC(=O)CNC(=O)c1ccc(Cl)cc1Cl)c1ccccc1	0.8	2.7	-15.1	0.9
SMILES	MPTP block	SKN-1 block	ATG4B inhibitor	MT1-MMP act inh
O=C(Nc1nccs1)c1ccc2ccccc2c1	0.2	43.7*	-5.8	3.9
COCCn1c(Br)nc2c1c(=O)n(C)c(=O)n2C	-0.2	10.3	12.1	1.8
O=C(O)COc1ccccc1C1C2C(=O)N(c3ccc(F)cc3)C(=O)C2ON1c1ccccc1 (stereo not drawn)	-1.0	4.5	8.2	-1.1
O=C(Nc1nccs1)c1ccc(-c2ccc([N+](=O)[O-])cc2)o1	-0.5	30.0	-1.0	-4.4
N#C/C(=C\c1ccco1)c1nc2ccccc2s1	10.2	88.4*	16.5	-3.9
Cc1ccc(Nc2nc(-c3cccs3)cs2)nc1	-1.0	46.4*	-0.5	-8.2
O=C(O)CN1C(=O)C2C3CC(C2C1=O)C1C(c2ccc(F)cc2)c2sc(=O)[nH]c2SC31 (stereo not drawn)	0.1	47.6*	5.7	2.3
O=C(/C=C/c1ccc(Br)cc1)c1ccc(NC2=NCCCS2)cc1	18.3	83.4*	16.6	-11.1
